The test system of series [1] is UGT1A9. Briefly: UGT1A9 genotype analysis of ertugliflozin AUC pooled from phase 1 studies. In kind it is in vivo, human. The following applies: for Predicted mean (90% CI) ertugliflozin AUC: Wild type, fasted. In short, it runs like this: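 AUC pooled from 20 phase 1 studies of fasted oral tablets in genotyped healthy subjects. Linear AUC-versus-dose model as for dose proportionality. Three UGT1A9 variants (*1b homozygous/heterozygous, -2152 heterozygous, *3 heterozygous) entered together as categorical covariates on slope, giving fold change versus wild type for all alleles.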

The conditions of series [2]: cited from earlier work.
Series [3] relates to UGT1A9. To be noted: in vitro; cited from earlier work.
For series [4] the following is noted: coadministration of mefenamic acid; PBPK modeling; cited from earlier work.
The format of series [5] is in vivo, human. The method, boiled down: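 Pooled noncompartmental data from 17 phase 1 studies in healthy subjects, fasted or light meal, no co-administered drugs; solution, suspension or tablet, 0.5–300 mg. Single dose: AUCinf; multiple dose: steady-state AUCtau (tau 24 h), day-1 Cmax.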
For series [6] the following is noted: coadministration of rifampin; cited from earlier work.
In another series the test system is UGT2B7 and UGT2B4. To be noted: in vitro; cited from earlier work.
For series [7] the following is noted: primary metabolites in plasma; cited from earlier work.
The mark [8] stands for this setting: 5-mg tablet, fasted state, full model bootstrap.

Here are results for three compounds from paper PMC8453771 (Journal of Clinical Pharmacology, 2021).

Read-outs that look alike come from different tables or passages of the source.

With `CCOc1ccc(Cc2cc([C@]34OC[C@](CO)(O3)[C@@H](O)[C@H](O)[C@H]4O)ccc2Cl)cc1` [ertugliflozin], the “decrease in AUC compared with wild-type UGT1A9” value in the series on UGT1A9 [1] (UGT1A9-2152 heterozygous and UGT1A9*1b heterozygous variants combined) stood at 7.3%. Also, the “combined effect on AUC (fold vs wild type)” value in the series on UGT1A9 [1] (UGT1A9-2152 heterozygous and UGT1A9*1b heterozygous variants, 0.988 × 0.938) amounted to 0.927. In addition, the “Predicted mean (90% CI) ertugliflozin AUC” value in the series on UGT1A9 [1] (5 mg tablet) is 436 ng·h/mL. Further, in the series on UGT1A9 [1] (15 mg tablet), the “Predicted mean (90% CI) ertugliflozin AUC” value is reported as 1410 ng·h/mL. For the same compound, in the series with UGT1A9 [1] (base model), the “AUC intercept, Estimate (RSE, %)” value is recorded as “–63.9 (16.3) ng·h/mL” and the “AUC slope, Estimate (RSE, %)” value is 96.7 (1.89) ng·h/mL/mg. The “AUC intercept, Estimate (RSE, %)” value in the series with UGT1A9 [1] (full model) was “–50.1 (22.8) ng·h/mL”. Also, the “effect of UGT1A9-2152 heterozygous variant on AUC” value with UGT1A9 [1] (full model, 95%CI included 1) is recorded as “did not have a significant effect”. For the same compound, the “AUC slope, Estimate (RSE, %)” value with UGT1A9 [1] (full model, UGT1A9 wild-type subjects) is recorded as 97.1 (3.25) ng·h/mL/mg. Also, the “clinical relevance of UGT1A9 genotype effect on ertugliflozin exposure” value in the series with UGT1A9 [1] (healthy subjects) is “did not have any clinically meaningful effects”. The “effect of high-fat meal on ertugliflozin AUC” value in series [2] (15-mg commercial tablet) is “no meaningful effect”. Besides, in series [2], the “effect on ertugliflozin exposure of administration with food” value is “No clinically meaningful effect” and the “share of ertugliflozin biotransformation accounted for by glucuronidation” value is about 90%. Moreover, the “administered dose recovered in urine and feces as unchanged ertugliflozin” value in series [2] (mass-balance study in humans) is about 35%. Also, in series [2] (multiple doses, fed), the “median time to maximum plasma concentrations (Tmax)” value is 2.0 h. In series [2] (single doses, fasted), the “median time to maximum plasma concentrations (Tmax)” value is 1.0 h. Besides, the “share of glucuronide metabolite formation catalyzed by UGT1A9” value with UGT1A9 [3] is 81%. The “increase in ertugliflozin AUC” value in series [4] is given as about 1.5 fold. For the same compound, in series [5] (setting [8]), the “predicted mean AUC” value was 437 ng·h/mL and the “predicted mean Cmax” value is 88.7 ng/mL. Further, the “predicted mean AUC” value in series [5] (15-mg tablet, fasted state, full model bootstrap) is 1380 ng·h/mL. For the same compound, in series [5] (administered as a solution), the “AUC higher versus the tablet form” value was 16% and the “Cmax lower versus the tablet form” value turned out to be 18%. Also, in series [5] (administered with a light meal), the “AUC lower relative to fasting administration” value is given as 10% and the “Cmax lower relative to fasting administration” value came out at 46%. For the same compound, in series [5] (base model), the “AUC intercept, Estimate (RSE, %)” value is “–26.5 (28.8) ng·h/mL”. Moreover, the “AUC slope, Estimate (RSE, %)” value in series [5] (base model, AUC as linear function of dose) was 93.2 (1.50) ng·h/mL/mg. In series [5] (base model, Cmax as linear function of dose), the “Cmax slope, Estimate (RSE, %)” value is 16.2 (2.20) ng/mL/mg. Besides, the “relationship of AUC and Cmax to dose” value in series [5] (dose range 0.5 to 300 mg, healthy subjects) is listed as “dose‐proportional”. Besides, in series [5] (full model), the “AUC intercept, Estimate (RSE, %)” value was “–33.7 (33.2) ng·h/mL”; the “Solution covariate: fold change in AUC slope vs tablet, Estimate (RSE, %)” value is 1.16 (6.35); the “Solution covariate: fold change in Cmax slope vs tablet, Estimate (RSE, %)” value is reported as 0.821 (7.08); the “Suspension covariate: fold change in AUC slope vs tablet, Estimate (RSE, %)” value is 1.04 (3.44). In series [5] (full model), the “Suspension covariate: fold change in Cmax slope vs tablet, Estimate (RSE, %)” value is on record as 0.897 (4.77) and the “effect of suspension formulation on AUC or Cmax relative to tablet” value was “did not have a significant effect”. In addition, in series [5] (full model, tablet, fasted), the “AUC slope, Estimate (RSE, %)” value is listed as 94.1 (1.76) ng·h/mL/mg and the “Cmax slope, Estimate (RSE, %)” value is 17.7 (1.92) ng/mL/mg. Besides, in series [6], the “reduction in ertugliflozin AUC” value was about 39%. Moreover, the “share of ertugliflozin glucuronidation by UGT2B7 and UGT2B4” value in the series on UGT2B7 and UGT2B4 is 19%.

As to `CCOc1ccc(Cc2cc([C@]34OC[C@](CO)(O3)[C@@H](O)[C@H](O[C@@H]3O[C@H](C(=O)O)[C@@H](O)[C@H](O)[C@H]3O)[C@H]4O)ccc2Cl)cc1` [ertugliflozin‐3‐O‐β‐glucuronide], the “pharmacological activity of metabolite” value in series [7] was “pharmacologically inactive”.

Take ertugliflozin‐2‐O‐β‐glucuronide: in series [7], the “pharmacological activity of metabolite” value was “pharmacologically inactive”.
